A selection: hits, their analogues and other compounds. The true share with any hit is near 3.7%.
Kir21 block: blocks the mouse Kir2.1 inward-rectifier potassium channel; HEK293-Kir2.1, FluxOR thallium flux fluorescence; stronger effect = lower value; B-score at 10 µM; actives 0.85% (n = 310,000); AID 1672;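 active = fluorescence ratio B-score at or below minus 3 SD of library scores, with starting-brightness B-score within 2 SD, cut at about -4.2 in these data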;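 note: channel flux triggered by added potassium and thallium sulfate stimulus; B-score of peak minus minimum fluorescence over baseline after thallium stimulus; more negative B-score means stronger Kir2.1 block with less thallium influx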
KCNK3 block: human KCNK3 channel inhibition, primary screen. CHO-KCNK3 thallium flux, FluxOR fluorescence; stronger effect = lower value. B-score at 10 µM. AID 602410. actives 0.84% (n = 340,000). O14649;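 active = B-score under library mean minus 4 SD, starting fluorescence ratio at most library mean plus 5 SD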;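 note: more negative B-score means stronger inhibition of thallium flux through KCNK3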
KCNK9 inh: inhibitors of human KCNK9 two-pore domain potassium channel | actives 1.2% (n = 310,000) | B-score at 10 µM | HEK293 KCNK9, FluxOR thallium flux fluorescence; stronger effect = lower value;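 active = ratio B-score over 3 SD below the library mean, with starting fluorescence within 5 SD of its mean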;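 note: negative B-score means less thallium flux so channel inhibition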
hERG rescue: compounds protecting human hERG from proarrhythmic drug block. activation (rescue from dofetilide block), less the hit threshold, % at 10 µM. actives 0.51% (n = 310,000). Q12809. CHO-hERG, FluxOR thallium flux, dofetilide IC70 present. AID 1511;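 active = activation above the mean of controls blocked by dofetilide plus 5 SD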;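 note: thallium influx through hERG after potassium depolarization seen as dye fluorescence rise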
KCNQ1 block: inhibitors of human KCNQ1 potassium channel. P51787. CHO-K1 KCNQ1, FluxOR thallium flux fluorescence; stronger effect = higher value. B-score at 10 µM. actives 1.3% (n = 310,000). AID 2642;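 active = compounds whose thallium flux B-score, printed positive for inhibition, exceeds three library SD while starting fluorescence stays within three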;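 note: channel opened by potassium depolarization with thallium stimulus after 20 min compound exposure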
Target sequence (P51787 whole entry, looked up): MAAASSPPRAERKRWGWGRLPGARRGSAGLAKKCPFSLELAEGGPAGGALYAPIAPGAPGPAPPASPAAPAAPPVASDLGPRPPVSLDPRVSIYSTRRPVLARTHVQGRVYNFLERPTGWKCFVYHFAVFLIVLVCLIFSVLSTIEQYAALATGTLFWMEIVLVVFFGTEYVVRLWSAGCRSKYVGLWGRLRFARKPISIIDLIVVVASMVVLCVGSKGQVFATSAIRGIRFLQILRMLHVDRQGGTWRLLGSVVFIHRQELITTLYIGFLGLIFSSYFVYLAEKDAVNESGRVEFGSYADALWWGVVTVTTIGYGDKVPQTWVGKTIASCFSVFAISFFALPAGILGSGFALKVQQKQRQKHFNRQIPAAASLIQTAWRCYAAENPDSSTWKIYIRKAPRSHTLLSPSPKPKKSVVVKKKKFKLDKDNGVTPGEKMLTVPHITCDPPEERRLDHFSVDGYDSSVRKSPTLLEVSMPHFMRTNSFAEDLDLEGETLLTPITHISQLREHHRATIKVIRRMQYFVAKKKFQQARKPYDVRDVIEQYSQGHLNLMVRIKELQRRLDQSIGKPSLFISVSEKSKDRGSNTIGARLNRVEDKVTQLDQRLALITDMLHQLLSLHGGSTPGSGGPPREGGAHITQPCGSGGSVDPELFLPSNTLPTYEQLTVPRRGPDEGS
KCNQ1 act: potentiates or activates the human KCNQ1 potassium channel | P51787 | actives 0.35% (n = 310,000) | CHO-K1 KCNQ1, thallium flux FluxOR fluorescence; stronger effect = higher value | B-score at 10 µM;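 active = fluorescence ratio B-score, a plate-corrected score, at least three library SD, with initial intensity B-score within 5 SD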
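Doses: Single concentration per compound, DMSO matched to controls | Test system: KCNQ1-transfected CHO-K1 cells | Timing: 90 min dye loading and 20 min compound exposure, both at room temperature | Measured by: Kinetic FluxOR thallium fluorescence, 10-s 1-Hz baseline, 110-s post-stimulus read | Medium: Assay buffer with matched DMSO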
KCNK9 block conf: human KCNK9 inhibitor confirmation. actives 43% (n = 4,900). shares compounds with KCNK9 inh. inhibition, % at 10 µM. HEK293 KCNK9 cells, FluxOR thallium flux fluorescence. AID 492992;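 active = thallium signal inhibited by more than 5 SD of the compound-free buffer control wells, on both duplicate plates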;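 note: 0% = assay buffer control wells without compound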
Kir21 sel: tests whether KCNK9 modulators also affect mouse Kir2.1. AID 492993. Kir2.1 cells, FluxOR thallium flux fluorescence. actives 4% (n = 4,900). inhibition, % at 10 µM. shares compounds with KCNK9 inh;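 active = thallium signal drop more than 5 SD beyond the mean of the no-compound control wells, seen in both duplicate plates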;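 note: signal is fluorescence rise after thallium addition divided by baseline fluorescence; plate controls were assay buffer only for no effect and full block by chlorpromazine control for full effect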
HEK293 Tl ctr: second counter-screen for KCNK9 modulators: effect in non-induced cells. shares compounds with KCNK9 inh. non-induced KCNK9-HEK293, FluxOR thallium flux. inhibition, % at 10 µM. actives 40% (n = 4,900);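 active = thallium signal drop beyond 5 SD of the untreated control mean, on both duplicate plates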;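 note: plate controls were buffer only IC0 wells for no effect and SID17386958 at its maximal inhibitory level for full effect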
* = called active by the depositor; i = inactive; x = no result shown.

SMILES	Kir21 block	KCNK3 block	KCNK9 inh	hERG rescue	KCNQ1 block	KCNQ1 act	KCNK9 block conf	Kir21 sel	HEK293 Tl ctr
CC(C)N(CCc1ccncc1)C(=O)Nc1ccc(Cl)c(Cl)c1	0.03	i	i	-11	i	i	x	x	x
O=C(CSc1nc2ccccc2s1)N1c2ccccc2Sc2ccc(Cl)cc21	-1.1	i	i	-7	i	i	x	x	x
CCCCn1c(-c2cccc3ccccc23)nc2cc3[nH]c(=O)c(C(C)C)nc3cc21	-0.91	i	-11*	-7	i	i	54%*	i	i
Cc1cccc(C)c1-n1nnnc1SCSc1nnnn1-c1c(C)cccc1C	1.6	i	-13*	-8	i	i	i	i	35%*
COc1ccc(-c2noc(C3CCCN(S(=O)(=O)c4cccc(Cl)c4)C3)n2)cc1OC (centres undefined)	1.5	i	-8.1*	-12	i	i	i	i	26%*
c1cc2c(cc1Nc1nc(-c3ccc4c(c3)OCO4)cs1)OCCO2	0.1	i	i	-13	i	i	x	x	x
COCCN(C)Cc1nc(C(c2ccccc2)c2ccccc2)no1	0.2	i	i	-5	i	i	x	x	x
CCC(c1ccccc1)c1nnc(NC(=O)c2ccco2)s1 (centres undefined)	-0.12	i	-8.7*	-10	i	i	i	i	i
Cc1cccc(/N=C/c2c(O)n(Cc3ccc4c(c3)OCO4)c(=O)c3ccccc23)n1	0.41	i	i	-6	i	i	x	x	x
O=C(CSC1=NCCN1)Nc1cccc(C(F)(F)F)c1	-0.41	i	-9.9*	-18	i	i	32%*	i	24%*
Cc1nc(C)c(-c2ccc(SCc3ccc(Cl)cc3)nn2)s1	0.02	i	i	-9	i	i	i	i	i
COCc1ccc(C(=O)N2CCCC(C(=O)c3ccc(Cl)cc3C)C2)o1 (centres undefined)	-3.1	i	i	-9	i	i	i	i	i
Cc1ccc(C)c(NC(=O)CN(C)C(=O)c2ccc(-c3cccc(C(F)(F)F)c3)o2)c1	-1.1	i	i	-16	i	i	x	x	x
Cc1ccc2c(c1)N(C(=O)CCC(=O)Nc1ccccc1Cl)CC(C)O2 (centres undefined)	-1.7	i	i	-11	i	i	i	i	i
COc1ccc(NC(=O)c2ccc(Br)o2)cc1	-1.6	i	i	-13	i	i	x	x	x
COCCNC(=O)c1csc(Nc2cccc3ccccc23)n1	1.2	i	i	-8	i	i	x	x	x
COc1ccc(/C=C/C(=O)N2CCCc3ccccc32)c(OC)c1	2.1	i	i	-11	i	i	x	x	x
CN(c1ccccc1)c1nc2ccsc2c(=O)s1	-0.56	i	i	-1	i	i	i	i	i
NC(=O)c1ccccc1OCc1nc2ccccc2s1	1.7	i	i	-14	i	i	i	i	i
Cc1ccc(C)c(N2CCN(C(=O)CCS(=O)(=O)c3ccc4c(c3)oc(=O)n4C)CC2)c1	0.85	i	i	-9	i	i	i	i	i
CCOC(=O)C1CCCN(C(=O)Cn2nc(C)c3c(C)n(-c4ccccc4)nc3c2=O)C1 (centres undefined)	-0.06	i	i	-5	i	i	x	x	x
COc1ccc(Br)cc1/C(C)=N/NC1=NCCN1	-1.5	i	i	-3	i	i	x	x	x
CC(C)c1ccc(NC(=O)[C@H](Cc2c[nH]c3ccccc23)NC(=O)[C@@H]2Cc3ccccc3CN2)cc1	-0.68	i	i	-14	i	i	x	x	x
COc1ccccc1C(CNC(=O)c1cccc(S(=O)(=O)Nc2ccc(C)cc2)c1)N(C)C (centres undefined)	0.98	i	i	-10	i	i	x	x	x
CC(=O)NN1C(=O)c2ccccc2NC1c1ccoc1 (centres undefined)	0.71	i	i	-10	i	i	x	x	x
SMILES	Kir21 block	KCNK3 block	KCNK9 inh	hERG rescue	KCNQ1 block	KCNQ1 act	KCNK9 block conf	Kir21 sel	HEK293 Tl ctr
CSc1ccc(C=NNc2ccc(S(=O)(=O)Nc3ccccc3C(=O)O)cc2[N+](=O)[O-])cc1	x	i	x	x	x	x	x	x	x
COc1ccc(-c2n(CC(=O)OC3CC(C)CCC3C(C)C)c3ccccc3[n+]2C)cc1 (centres undefined)	-13*	i	-17*	-31	11*	i	73%*	80%*	i
CCc1noc(C)c1C(=O)OCC(=O)Nc1nc(-c2ccc(F)c(F)c2)cs1	x	i	x	x	x	x	x	x	x
Cc1ccc2c(c1)N(CCCC(=O)NCCC1=CCCCC1)C(=O)CO2	-1.9	i	i	-7	i	i	i	i	i
Cc1ccc(OC(C)C(=O)Nc2ccncc2)cc1C (centres undefined)	1.1	i	i	-2	i	i	x	x	x
O=C(NNc1c2ccccc2nc2ccccc12)c1cccc(O)c1	0.37	i	i	-4	i	i	x	x	x
ClCc1nnc(-c2cc3c(s2)CCCC3)o1	-1.2	i	i	-19	i	i	x	x	x
COc1cccc(NC(=O)c2sc3nc(N4CCOCC4)c4c(c3c2N)CCCC4)c1	0.59	i	-11*	-16	i	i	i	i	i
Cc1ccc(Cl)cc1N1CCN(Cc2cc3c(cc2O)CCC3)CC1	-0.21	i	i	-16	i	i	i	i	i
CCOC(=O)C1CCCN(C(=O)CCn2nnnc2CN2CCOCC2)C1 (centres undefined)	0.68	i	i	-7	i	i	x	x	x
CCSc1nc2c(sc3ccccc32)c(=O)n1C(C)C	-0.64	i	-11*	6.1*	i	13*	46%*	i	i
O=C(CSc1ncccn1)NCC1CCCO1 (centres undefined)	-0.91	i	i	-5	i	i	x	x	x

Screens from PubChem BioAssay.
